“Also recorded” adds a separate entry of the source.
Assays:
Format in all cases: in vivo, Swiss male mice
[1] = tested on: scopolamine-induced memory impairment in mice; experiment: Novel object recognition test; conditions: test phase
Method in brief: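 Swiss male mice, n = 10/group. Test compound (5, 10 or 15 mg/kg) p.o. in saline 1 h before, scopolamine 1.5 mg/kg i.p. 30 min before. Box is 45 × 45 × 50 cm; 5-min sample phase, then 5-min test 24 h later with one object replaced. Nose/forepaw contact is scored as exploration, normalized to total exploration time. Repeated-measures two-way ANOVA, Tukey; mean ± SEM.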

[2] = tested on: scopolamine-induced memory impairment in mice; experiment: Y-maze test in scopolamine-treated mice; conditions: scopolamine 1.5 mg/kg i.p. alone; compared with control group; p < 0.01
Method in brief: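 Swiss male mice, n = 10/group. Test compound p.o. in saline 1 h before, scopolamine 1.5 mg/kg i.p. 30 min before a 10-min session. Arm entry means all four legs inside. Alternation (%) = alternations/(total entries − 2) × 100; entries serve as locomotor index. Arms cleaned with 10% ethanol. One-way ANOVA, Tukey; mean ± SEM.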

[3] = tested on: scopolamine-induced memory impairment in mice; experiment: Morris water maze; conditions: scopolamine 1.5 mg/kg i.p. alone
Method in brief: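 Swiss male mice, n = 10/group. Test compound p.o. in saline 1 h before, scopolamine 1.5 mg/kg i.p. 30 min before each session. Training runs over 6 days, 4 trials/day about 2 min apart, maximum 1 min per trial, then 10 s on the platform if not found. Day 7 probe without platform. Mean ± SEM; repeated-measures two-way ANOVA (training), one-way ANOVA (probe), Tukey.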

[4] = training trials, day 1 to day 6

SMILES | normalized time exploring novel object versus familiar object ([1]; 5 mg/kg p.o. + scopolamine 1.5 mg/kg i.p., p < 0.001) | spontaneous alternation (%) [2] | normalized time exploring novel object versus familiar object ([1]; scopolamine 1.5 mg/kg i.p. alone, p > 0.05) | time spent in the target quadrant ([3]; probe trial day 7, compared with control group) | escape latency [3, 4] | travel (swimming) distance [3, 4]
COc1cc2c(cc1OC)C(=O)C(CC1CCN(Cc3ccccc3)CC1)C2 (stereo not drawn) [donepezil] | significantly longer |  |  |  |  | 
CN1[C@@H]2C[C@@H](OC(=O)[C@H](CO)c3ccccc3)C[C@H]1[C@@H]1O[C@@H]12 [scopolamine] |  | significantly lower; also recorded: significantly decreased | no statistically significant difference | significantly lower; also recorded: decreased | no significant differences | no significant differences

Reference: PMC7671694 (Pharmaceutical Biology, 2020)
